These results are taken from ChEMBL document CHEMBL4152262, “Design, synthesis and evaluation of novel multi-target-directed ligands for treatment of Alzheimer's disease based on coumarin and lipoic acid scaffolds” (Eur J Med Chem, 2018).

Data set [1] concerns PC-12. Put plainly: Inhibition of H2O2-induced ROS generation in rat PC12 cells assessed as intracellular ROS level at 5 uM preincubated for 6 hrs followed by H2O2 addition measured after 18 hrs by DCFH-DA staining based fluorimetric method relative to control. It is filed as functional. On the set-up: scale not given: the % may be the effect or the level left. The gist of the method: (§1)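 PC12 cells at 1×10^4/well in RPMI with 10% FBS and penicillin/streptomycin, 24 h at 37 °C, 5% CO2. Test samples (1, 5, 10, 50 µM; ≤0.5% DMSO) for 6 h, PBS wash, then H2O2 150 µM for 18 h. Loaded with 10 µM DCFH-DA for 30 min at 37 °C in the dark, washed twice. DCF fluorescence read at ex 485/em 528 nm as % of untreated control. Three independent experiments, mean ± SEM.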

Data set [2] has as its system PC-12. Put plainly: Inhibition of H2O2-induced ROS generation in rat PC12 cells assessed as intracellular ROS level at 10 uM preincubated for 6 hrs followed by H2O2 addition measured after 18 hrs by DCFH-DA staining based fluorimetric method relative to control. Set-up: scale not given: the % may be the effect or the level left. The data set is classed as functional. In short, it runs like this:
as §1

In data set [3] the test system is PC-12. Put plainly: Inhibition of H2O2-induced ROS generation in rat PC12 cells assessed as intracellular ROS level at 1 uM preincubated for 6 hrs followed by H2O2 addition measured after 18 hrs by DCFH-DA staining based fluorimetric method relative to control. It is filed as functional. Set-up: scale not given: the % may be the effect or the level left. In short, it runs like this:
as §1

Data set [4] concerns PC-12. Put plainly: Inhibition of H2O2-induced ROS generation in rat PC12 cells assessed as intracellular ROS level at 50 uM preincubated for 6 hrs followed by H2O2 addition measured after 18 hrs by DCFH-DA staining based fluorimetric method relative to control. The data set is classed as functional. Set-up: scale not given: the % may be the effect or the level left. In short, it runs like this:
as §1

A further data set addresses Acetylcholinesterase (Electrophorus electricus, UniProt O42275). Put plainly: Inhibition of electric eel AChE using acetylthiocholine iodide as substrate pretreated for 5 mins followed by substrate addition by Ellman's method.
The test system of data set [5] is SH-SY5Y. The data set is described as follows: Neuroprotection against H2O2-induced cell death in human SH-SY5Y cells assessed as cell viability at 50 uM preincubated for 3 hrs followed by H2O2 addition measured after 24 hrs by MTT assay relative to control. The conditions noted are these: read-out: Activity. It is filed as functional. The gist of the method: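 SH-SY5Y cells grown in DMEM with 10% FBS, 1% L-glutamine and antibiotics, 5×10^3/well. Compound (10 or 50 µM) for 3 h before 250 µM H2O2, then 24 h incubation. MTT read at 570 nm after DMSO solubilization. Viability as blank-corrected % of untreated control; three independent experiments, mean ± SEM.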

For data set [6], the system named is PC-12. The data set is described as follows: Neuroprotection against H2O2-induced cell death in rat PC12 cells assessed as cell viability at 1 uM preincubated for 3 hrs followed by H2O2 stimulation measured after 2 hrs by MTT assay (reference value: 25.2 to 41.8%). It is filed as functional. The settings on record: read-out: Activity.
Data set [7] is described as follows: Inhibition of soybean 15-LOX assessed as reduction in conversion of linoleic acid to 13-hydroperoxylinoleic acid by spectrophotometric method. On the set-up: species or system Glycine max. In short, it runs like this: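 Soybean lipoxygenase type 1-B (final 167 U/mL) with compound (DMSO stock diluted in 0.1 M phosphate buffer pH 8) and linoleic acid (134 mM in ethanol) at room temperature. Formation of 13-hydroperoxylinoleic acid followed spectrophotometrically at 234 nm.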

For data set [8], the system named is PC-12. Put plainly: Cytotoxicity against rat PC12 cells assessed as effect on cell viability at 1 to 50 uM by MTT assay. It is filed as cell-based. The conditions noted are these: pc-12, 50 µM.
Data set [9] deals with SH-SY5Y. The data set is described as follows: Inhibition of amyloid beta (1 to 42) (unknown origin)-induced cell death in human SH-SY5Y cells assessed as cell viability at 50 uM preincubated for 3 hrs followed by amyloid beta (1 to 42) addition measured after 24 hrs by MTT assay relative to control. The data set is classed as functional. The settings on record: read-out: Activity. The gist of the method: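 SH-SY5Y cells grown in DMEM with 10% FBS, 1% L-glutamine and antibiotics, seeded at 5×10^3/well. Pretreated 3 h with compound (10 or 50 µM), then Aβ1-42 10 µM added for 24 h. MTT, formazan dissolved in DMSO, A570. Viability as blank-corrected % of untreated control; three independent experiments, mean ± SEM.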

For data set [10], the system named is PC-12. Put plainly: Neuroprotection against H2O2-induced cell death in rat PC12 cells assessed as cell viability at 20 uM preincubated for 3 hrs followed by H2O2 stimulation measured after 2 hrs by MTT assay (reference value: 25.2 to 41.8%). The data set is classed as functional. The conditions noted are these: read-out: Activity.
In a further data set the target is Cholinesterase (Equus caballus, UniProt P81908). Put plainly: Inhibition of equine serum BuChE using butyrylthiocholine iodide as substrate pretreated for 5 mins followed by substrate addition by Ellman's method. In short, it runs like this: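 Ellman assay with horse serum BuChE (5 IU/mL) in 0.1 M phosphate buffer pH 8.0 with DTNB. Compound was preincubated with enzyme 5 min, then butyrylthiocholine iodide was added. Absorbance read at 412 nm. IC50 from a log concentration vs % inhibition curve; triplicate runs.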

In data set [11] the test system is PC-12. Put plainly: Inhibition of H2O2-induced ROS generation in rat PC12 cells preincubated for 6 hrs followed by H2O2 addition measured after 18 hrs by DCFH-DA staining based fluorimetric method. It is filed as functional, cell-based. The gist of the method: as §1
Data set [12] has as its target Amyloid-beta precursor protein (Homo sapiens) (UniProt P05067). The data set is described as follows: Inhibition of amyloid beta (1 to 42) (unknown origin) self-induced aggregation at 100 uM incubated for 48 hrs by thioflavin-T fluorescence assay relative to control.
Data set [13] concerns PC-12. The data set is described as follows: Neuroprotection against H2O2-induced cell death in rat PC12 cells assessed as cell viability at 50 uM preincubated for 3 hrs followed by H2O2 stimulation measured after 2 hrs by MTT assay (reference value: 25.2 to 41.8%). It is filed as functional. The settings on record: read-out: Activity.
The test system of data set [14] is PC-12. Put plainly: Neuroprotection against H2O2-induced cell death in rat PC12 cells assessed as cell viability at 0.1 uM preincubated for 3 hrs followed by H2O2 stimulation measured after 2 hrs by MTT assay (reference value: 25.2 to 41.8%). It is filed as functional. The settings on record: read-out: Activity.
Data set [15] concerns PC-12. Put plainly: Neuroprotection against H2O2-induced cell death in rat PC12 cells assessed as cell viability at 10 uM preincubated for 3 hrs followed by H2O2 stimulation measured after 2 hrs by MTT assay (reference value: 25.2 to 41.8%). It is filed as functional. The conditions noted are these: read-out: Activity.
Data set [16] relates to PC-12. The data set is described as follows: Neuroprotection against H2O2-induced cell death in rat PC12 cells assessed as increase in cell viability preincubated for 3 hrs followed by H2O2 stimulation measured after 2 hrs by MTT assay. It is filed as functional, cell-based.
For data set [17], the system named is PC-12. The data set is described as follows: Neuroprotection against H2O2-induced cell death in rat PC12 cells assessed as cell viability at 5 uM preincubated for 3 hrs followed by H2O2 stimulation measured after 2 hrs by MTT assay (reference value: 25.2 to 41.8%). The settings on record: read-out: Activity. It is filed as functional.
The test system of data set [18] is SH-SY5Y. The data set is described as follows: Inhibition of amyloid beta (1 to 42) (unknown origin)-induced cell death in human SH-SY5Y cells assessed as cell viability at 100 uM preincubated for 3 hrs followed by amyloid beta (1 to 42) addition measured after 24 hrs by MTT assay relative to control. The conditions noted are these: read-out: Activity.
Data set [19] concerns SH-SY5Y. Put plainly: Neuroprotection against H2O2-induced cell death in human SH-SY5Y cells assessed as cell viability at 100 uM preincubated for 3 hrs followed by H2O2 addition measured after 24 hrs by MTT assay relative to control. The settings on record: read-out: Activity.

Each structure is given as a SMILES string.

Sequence of Amyloid-beta precursor protein (Homo sapiens) (P05067 whole entry): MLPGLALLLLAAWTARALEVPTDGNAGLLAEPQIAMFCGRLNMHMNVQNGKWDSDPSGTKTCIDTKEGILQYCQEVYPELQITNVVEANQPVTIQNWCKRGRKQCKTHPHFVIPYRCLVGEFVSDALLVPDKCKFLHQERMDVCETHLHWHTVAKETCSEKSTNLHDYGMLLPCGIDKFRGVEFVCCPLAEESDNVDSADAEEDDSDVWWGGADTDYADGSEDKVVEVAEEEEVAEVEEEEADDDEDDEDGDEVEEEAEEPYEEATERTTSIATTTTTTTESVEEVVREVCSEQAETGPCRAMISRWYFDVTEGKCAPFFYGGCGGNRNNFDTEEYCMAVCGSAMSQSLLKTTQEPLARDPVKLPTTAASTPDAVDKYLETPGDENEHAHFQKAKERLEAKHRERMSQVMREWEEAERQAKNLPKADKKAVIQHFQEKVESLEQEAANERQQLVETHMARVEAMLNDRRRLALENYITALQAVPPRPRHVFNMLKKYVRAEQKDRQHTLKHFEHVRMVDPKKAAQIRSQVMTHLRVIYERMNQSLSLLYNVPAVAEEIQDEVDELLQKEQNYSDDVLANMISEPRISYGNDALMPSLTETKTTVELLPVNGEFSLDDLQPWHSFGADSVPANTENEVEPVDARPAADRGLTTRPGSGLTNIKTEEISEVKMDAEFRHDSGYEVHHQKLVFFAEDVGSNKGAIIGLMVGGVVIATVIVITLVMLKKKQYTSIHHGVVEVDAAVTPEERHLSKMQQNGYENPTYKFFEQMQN
Sequence of Acetylcholinesterase (O42275 whole entry): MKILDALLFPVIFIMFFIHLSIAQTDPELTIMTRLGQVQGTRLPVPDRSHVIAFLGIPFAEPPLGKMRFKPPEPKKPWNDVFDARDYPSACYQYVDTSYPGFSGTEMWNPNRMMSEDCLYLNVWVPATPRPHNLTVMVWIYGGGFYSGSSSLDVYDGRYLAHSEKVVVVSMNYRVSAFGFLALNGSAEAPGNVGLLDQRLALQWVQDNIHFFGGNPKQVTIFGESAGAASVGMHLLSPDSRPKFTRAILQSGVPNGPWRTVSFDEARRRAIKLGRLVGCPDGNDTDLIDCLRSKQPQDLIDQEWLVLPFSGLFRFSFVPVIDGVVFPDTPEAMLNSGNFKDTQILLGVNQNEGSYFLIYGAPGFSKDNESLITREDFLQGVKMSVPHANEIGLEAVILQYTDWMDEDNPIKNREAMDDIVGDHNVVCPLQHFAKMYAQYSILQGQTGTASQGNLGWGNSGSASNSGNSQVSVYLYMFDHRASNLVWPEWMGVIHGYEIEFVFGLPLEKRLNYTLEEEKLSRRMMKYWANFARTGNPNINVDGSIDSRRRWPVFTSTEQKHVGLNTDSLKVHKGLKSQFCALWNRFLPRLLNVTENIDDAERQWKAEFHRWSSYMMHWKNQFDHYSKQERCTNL
Sequence of Cholinesterase (P81908 whole entry): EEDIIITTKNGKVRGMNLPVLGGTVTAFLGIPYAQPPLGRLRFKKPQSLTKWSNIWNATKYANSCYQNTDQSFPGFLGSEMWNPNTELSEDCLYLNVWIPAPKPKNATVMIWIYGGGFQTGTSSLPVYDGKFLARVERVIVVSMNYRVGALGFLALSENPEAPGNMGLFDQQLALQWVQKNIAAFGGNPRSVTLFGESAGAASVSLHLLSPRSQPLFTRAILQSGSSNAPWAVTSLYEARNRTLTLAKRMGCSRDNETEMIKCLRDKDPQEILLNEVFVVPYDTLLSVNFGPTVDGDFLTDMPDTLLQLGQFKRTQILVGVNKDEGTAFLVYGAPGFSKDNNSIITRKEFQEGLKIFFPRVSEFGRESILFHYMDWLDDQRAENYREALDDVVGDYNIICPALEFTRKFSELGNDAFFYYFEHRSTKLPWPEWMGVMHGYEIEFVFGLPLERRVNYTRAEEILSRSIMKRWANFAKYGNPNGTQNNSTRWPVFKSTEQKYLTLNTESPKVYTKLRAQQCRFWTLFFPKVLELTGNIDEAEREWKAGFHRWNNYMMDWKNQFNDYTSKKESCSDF

On to `O=C(O)CCCCC1CCSS1` (stereo not drawn) [LIPOIC ACID, ALPHA], for which the Activity in the data set on PC-12 [1] is reported as 110.65%; with PC-12 [2], 105.72%; in the data set with PC-12 [3] it was 138.77%; in the data set on PC-12 [4], 55.9%.

On to `Cc1cc(=O)oc2cc(OCCCn3cc(CNC(=O)CCCCC4CCSS4)nn3)ccc12` (stereo not given), for which the IC50 is 55 µM at Acetylcholinesterase, > 100 µM in data set [7] and > 100 µM at Cholinesterase. Also, the viability at 50 µM in the data set with SH-SY5Y [5] is 55.6%; in the data set on SH-SY5Y [9] it was 72.9%; in the data set on PC-12 [13], 75.4%. Besides, the Activity is 131.54% with PC-12 [1]; 122.93% in the data set with PC-12 [2]; “Non-Toxic” with PC-12 [8]; 118.8% in the data set with PC-12 [3]; 49.24% in the data set on PC-12 [4]; “Dose-dependent effect” in the data set with PC-12 [16]. Moreover, in the data set on PC-12 [6], the viability at 1 µM was 54.5%. For the same compound, the viability at 20 µM with PC-12 [10] is 74.3%. Also, the inhibition result with PC-12 [11] was “Dose-dependent effect”; in data set [12], 26.6%. In the data set with PC-12 [14], the viability at 0.1 µM was determined as 44.8%. Besides, in the data set on PC-12 [15], the viability at 10 µM stood at 69.4%. For the same compound, the viability at 5 µM in the data set with PC-12 [17] stood at 64.6%.

Regarding `COc1cc2c(cc1OC)C(=O)C(CC1CCN(Cc3ccccc3)CC1)C2` (stereo not given) [DONEPEZIL], the viability at 100 µM in the data set with SH-SY5Y [18] is 39.9%; in the data set with SH-SY5Y [19] it was 33%.
